Calls of active or inactive are those of the source. No cut-off for these calls is given here.
Key:
[1] = Selectivity index, ratio of IC50 for African green monkey Vero cells to IC50 for chloroquine-sensitive Plasmodium falciparum D6; assay type: toxicity, cell-based; conditions: read-out: Ratio IC50
In short: (§1)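 Vero cells seeded at 25,000 cells/well and grown 24 h, then exposed to a range of compound concentrations for 48 h. Viability measured by Neutral Red uptake; IC50 from dose-response curves. SI calculated as Vero IC50 divided by antiplasmodial IC50 for the named strain.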

Plasmodium falciparum [2] = assay: Antimalarial activity against chloroquine-resistant Plasmodium falciparum W2 assessed as inhibition of parasite growth after 72 hrs by parasite LDH release assay; assay type: functional, organism-based; conditions: W2, 72 h
In short: (§2)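 Asexual P. falciparum cultures at 2% parasitemia and 2% hematocrit in RPMI 1640 with 10% human serum and amikacin were added to serially diluted compound. Plates were incubated 72 h at 37 °C under 90% N2/5% O2/5% CO2. Growth was read by pLDH: Malstat reagent 30 min at room temperature, then NBT/PES 1 h in the dark. IC50 taken from dose-response curves; chloroquine and pyrimethamine controls.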

Plasmodium falciparum [3] = assay: Antimalarial activity against chloroquine-sensitive Plasmodium falciparum D6 assessed as inhibition of parasite growth after 72 hrs by parasite LDH release assay; assay type: functional, organism-based; conditions: D6, 72 h; in short: as §2
Vero [4] = assay: Cytotoxicity against African green monkey Vero cells up to 20 uM after 72 hrs by neutral red assay; assay type: cell-based; conditions: chlorocebus sabaeus, 48 h, in the assay text read “48 hrs” for “72 hrs”
In short: (§3)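 Vero cells (monkey kidney […]) were seeded at 25,000 cells/well and incubated 24 h, then exposed to a range of compound concentrations for 48 h. Viable cells were counted by Neutral Red assay, and IC50 was obtained from dose-response curves.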

Vero [5] = assay: Cytotoxicity against African green monkey Vero cells after 72 hrs by neutral red assay; assay type: cell-based, Chlorocebus sabaeus; conditions: in the assay text read “after 48 hrs” for “after 72 hrs”; in short: as §3
[6] = Selectivity index, ratio of IC50 for African green monkey Vero cells to IC50 for chloroquine-resistant Plasmodium falciparum W2; assay type: toxicity, cell-based; conditions: read-out: Ratio IC50; in short: as §1
[7] = Resistance index, ratio of IC50 for chloroquine-resistant Plasmodium falciparum W2 to IC50 for chloroquine-sensitive Plasmodium falciparum D6; assay type: functional
Plasmodium falciparum [8] = assay: Antimalarial activity against chloroquine-resistant Plasmodium falciparum W2 assessed as inhibition of parasite growth up to 19 uM after 72 hrs by parasite LDH release assay; assay type: functional, organism-based; in short: as §2
Plasmodium berghei [9] = assay: Antimalarial activity against Plasmodium berghei infected in mouse assessed as mean survival time at 100 mg/kg/day, po dosed on days 0, 1 and 2 post infection; assay type: functional
In short: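 P. berghei-infected mice dosed orally with test agent at 11.1, 33.3 or 100 mg/kg, once daily for 3 days; vehicle and chloroquine controls. Mean survival time recorded; parasitemia on days 5 and 7 expressed as % suppression, taking mean vehicle-control parasitemia as 100%.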

Plasmodium berghei [10] = assay: Antimalarial activity against Plasmodium berghei infected in mouse assessed as reduction in parasitemia at 100 mg/kg/day, po dosed on days 0, 1 and 2 post infection measured on day 5; assay type: functional; conditions: 120 h
In short: (§4)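 P. berghei-infected mice were given the compound orally at 11.1, 33.3 or 100 mg/kg × 3 days. Vehicle and chloroquine groups were included. Parasitemia was read on days 5 and 7, and % suppression was calculated with mean parasitemia in the vehicle control taken as 100%. Mean survival time was also recorded.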

Plasmodium berghei [11] = assay: Antimalarial activity against Plasmodium berghei infected in mouse assessed as reduction in parasitemia at 100 mg/kg/day, po dosed on days 0, 1 and 2 post infection measured on day 7; assay type: functional; conditions: 168 h; in short: as §4
Heme [12] = assay: Binding affinity to heme (unknown origin) assessed as reduction in Fe(3+) intensity
Heme [13] = assay: Binding affinity to heme (unknown origin) assessed as reduction in Fe(3+) intensity at pH 5.6
Heme [14] = assay: Binding affinity to monomeric heme (unknown origin) assessed as binding constant at pH 7.4
In short: (§5)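 Hematin in 40% DMSO (monomeric heme, Soret band 402 nm) was titrated with compound in 0.02 M HEPES pH 7.4 or 0.02 M MES pH 5.6. Association constants (log K) were calculated from the titration data, and stoichiometry was taken from a Job's plot of absorbance at 402 nm against compound mole fraction.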

Heme [15] = assay: Binding affinity to monomeric heme (unknown origin) assessed as binding constant at pH 5.6; in short: as §5
Heme [16] = assay: Binding affinity to heme (unknown origin) assessed as reduction in Fe(3+) intensity at pH 7.4
mu-oxodimeric heme = assay: Binding affinity to mu-oxo-heme (unknown origin) assessed as binding constant at pH 5.8
In short: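 μ-Oxo-dimeric heme in 20 mM phosphate buffer pH 5.8 was titrated with compound, following the decrease in absorbance at 362 nm. The log K was derived from the titration, and stoichiometry came from a Job's plot.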

[17] = Chlorocebus sabaeus, Vero, 48 h, read-out: IC50

Fc1ccc(Nc2ccnc(NCCNc3ccnc4cc(Cl)ccc34)n2)cc1
selectivity ratio [1]: > 3.32 | IC50 (Plasmodium falciparum [2]): 9990 nM | IC50 (Plasmodium falciparum [3]): 6020 nM | Activity (Vero [4]): Non-toxic | IC50 (Vero [5]; vero): Not Active | selectivity ratio [6]: > 2 | Ratio IC50 [7]: 1.65

Clc1ccc2c(NCCCNc3nccc(Nc4ccc(Br)cc4)n3)ccnc2c1
selectivity ratio [1]: 228 | IC50 (Plasmodium falciparum [2]): 47 nM | IC50 (Plasmodium falciparum [3]): 49 nM | IC50 (Vero [5]; [17]): 11200 nM | selectivity ratio [6]: 237 | Ratio IC50 [7]: 0.95

Fc1ccc(Nc2ccnc(NCCCCNc3ccnc4cc(Cl)ccc34)n2)cc1
selectivity ratio [1]: > 6.25 | IC50 (Plasmodium falciparum [2]): 5830 nM | IC50 (Plasmodium falciparum [3]): 3200 nM | Activity (Vero [4]): Non-toxic | IC50 (Vero [5]; vero): Not Active | selectivity ratio [6]: > 3.43 | Ratio IC50 [7]: 1.82

CCc1nc(N)nc(N)c1-c1ccc(Cl)cc1
growth inhibition (GI) (Plasmodium falciparum [8]): inactive

Clc1ccc(Nc2ccnc(NCCCCNc3ccnc4cc(Cl)ccc34)n2)cc1
selectivity ratio [1]: 251 | IC50 (Plasmodium falciparum [2]): 52 nM | IC50 (Plasmodium falciparum [3]): 44 nM | IC50 (Vero [5]; [17]): 11000 nM | selectivity ratio [6]: 212 | Ratio IC50 [7]: 1.18

Cc1ccc(Nc2ccnc(NCCNc3ccnc4cc(Cl)ccc34)n2)cc1
selectivity ratio [1]: 135 | IC50 (Plasmodium falciparum [2]): 143 nM | IC50 (Plasmodium falciparum [3]): 101 nM | IC50 (Vero [5]; [17]): 13600 nM | selectivity ratio [6]: 95.1 | Ratio IC50 [7]: 1.41

CCN(CC)CCCC(C)Nc1ccnc2cc(Cl)ccc12 (configuration not stated) [CHLOROQUINE]
MST (Plasmodium berghei [9]): 26.2 days | inhibition in vivo at 100 mg/kg/day (Plasmodium berghei [10]): 100% | Activity (Vero [4]): Non-toxic | IC50 (Vero [5]; vero): Not Active | inhibition in vivo at 100 mg/kg/day (Plasmodium berghei [11]): 100%

Clc1ccc2c(NCCNc3nccc(Nc4ccccc4)n3)ccnc2c1
selectivity ratio [1]: > 13.2 | IC50 (Plasmodium falciparum [2]): 1530 nM | IC50 (Plasmodium falciparum [3]): 1510 nM | Activity (Vero [4]): Non-toxic | IC50 (Vero [5]; vero): Not Active | selectivity ratio [6]: > 13.1 | Ratio IC50 [7]: 1.05

COc1ccc(Nc2ccnc(NCCCCNc3ccnc4cc(Cl)ccc34)n2)cc1
selectivity ratio [1]: 223 | IC50 (Plasmodium falciparum [2]): 67 nM | IC50 (Plasmodium falciparum [3]): 50 nM | IC50 (Vero [5]; [17]): 11100 nM | selectivity ratio [6]: 166 | Ratio IC50 [7]: 1.34

Cc1ccc(Nc2ccnc(NCCCCNc3ccnc4cc(Cl)ccc34)n2)cc1
selectivity ratio [1]: 140 | IC50 (Plasmodium falciparum [2]): 518 nM | IC50 (Plasmodium falciparum [3]): 138 nM | IC50 (Vero [5]; [17]): 19300 nM | selectivity ratio [6]: 37.2 | Ratio IC50 [7]: 3.75

Cc1ccc(Nc2ccnc(NCCCNc3ccnc4cc(Cl)ccc34)n2)cc1
selectivity ratio [1]: 121 | IC50 (Plasmodium falciparum [2]): 346 nM | IC50 (Plasmodium falciparum [3]): 153 nM | IC50 (Vero [5]; [17]): 18500 nM | selectivity ratio [6]: 53.4 | Ratio IC50 [7]: 2.26

COc1ccc(Nc2ccnc(NCCCNc3ccnc4cc(Cl)ccc34)n2)cc1
selectivity ratio [1]: 333 | IC50 (Plasmodium falciparum [2]): 81 nM | IC50 (Plasmodium falciparum [3]): 40 nM | IC50 (Vero [5]; [17]): 13300 nM | selectivity ratio [6]: 165 | Ratio IC50 [7]: 2.02

COc1cc(Nc2ccnc(NCCCNc3ccnc4cc(Cl)ccc34)n2)cc(OC)c1
selectivity ratio [1]: 340 | IC50 (Plasmodium falciparum [2]): 107 nM | IC50 (Plasmodium falciparum [3]): 38 nM | IC50 (Vero [5]; [17]): 12900 nM | selectivity ratio [6]: 121 | Ratio IC50 [7]: 2.81

Clc1ccc(Nc2ccnc(NCCNc3ccnc4cc(Cl)ccc34)n2)cc1
selectivity ratio [1]: 335 | IC50 (Plasmodium falciparum [2]): 46 nM | Activity (Heme [12]): Active | IC50 (Plasmodium falciparum [3]): 47 nM | Activity (Heme [13]): Active | IC50 (Vero [5]; [17]): 15800 nM | selectivity ratio [6]: 342 | Ratio IC50 [7]: 0.978 | log K (Heme [14]): 5.04 | log K (Heme [15]): 5.51 | Activity (Heme [16]): Active | log K (mu-oxodimeric heme): 5.12

Clc1ccc2c(NCCCNc3nccc(Nc4ccccc4)n3)ccnc2c1
selectivity ratio [1]: 676 | IC50 (Plasmodium falciparum [2]): 144 nM | IC50 (Plasmodium falciparum [3]): 19 nM | IC50 (Vero [5]; [17]): 12800 nM | selectivity ratio [6]: 89.2 | Ratio IC50 [7]: 7.57

Clc1ccc2c(NCCCCNc3nccc(Nc4ccccc4)n3)ccnc2c1
selectivity ratio [1]: 326 | IC50 (Plasmodium falciparum [2]): 403 nM | IC50 (Plasmodium falciparum [3]): 44 nM | IC50 (Vero [5]; [17]): 14300 nM | selectivity ratio [6]: 35.5 | Ratio IC50 [7]: 9.15

Fc1ccc(Nc2ccnc(NCCCNc3ccnc4cc(Cl)ccc34)n2)cc1
selectivity ratio [1]: 490 | IC50 (Plasmodium falciparum [2]): 94 nM | IC50 (Plasmodium falciparum [3]): 28 nM | IC50 (Vero [5]; [17]): 13700 nM | selectivity ratio [6]: 146 | Ratio IC50 [7]: 3.35

Clc1ccc2c(NCCNc3nccc(Nc4ccc(Br)cc4)n3)ccnc2c1
selectivity ratio [1]: > 541 | IC50 (Plasmodium falciparum [2]): 136 nM | IC50 (Plasmodium falciparum [3]): 37 nM | Activity (Vero [4]): Non-toxic | IC50 (Vero [5]; vero): Not Active | selectivity ratio [6]: > 147 | Ratio IC50 [7]: 3.67

COc1ccc(Nc2ccnc(NCCNc3ccnc4cc(Cl)ccc34)n2)cc1
selectivity ratio [1]: > 500 | IC50 (Plasmodium falciparum [2]): 241 nM | IC50 (Plasmodium falciparum [3]): 40 nM | Activity (Vero [4]): Non-toxic | IC50 (Vero [5]; vero): Not Active | selectivity ratio [6]: > 83 | Ratio IC50 [7]: 6.03

Clc1ccc(Nc2ccnc(NCCCNc3ccnc4cc(Cl)ccc34)n2)cc1
selectivity ratio [1]: 286 | IC50 (Plasmodium falciparum [2]): 445 nM | IC50 (Plasmodium falciparum [3]): 47 nM | IC50 (Vero [5]; [17]): 13400 nM | selectivity ratio [6]: 30.2 | Ratio IC50 [7]: 9.46

Clc1ccc2c(NCCCCNc3nccc(Nc4ccc(Br)cc4)n3)ccnc2c1
selectivity ratio [1]: 214 | IC50 (Plasmodium falciparum [2]): 63 nM | IC50 (Plasmodium falciparum [3]): 47 nM | IC50 (Vero [5]; [17]): 10000 nM | selectivity ratio [6]: 159 | Ratio IC50 [7]: 1.34

COc1cc(Nc2ccnc(NCCCCNc3ccnc4cc(Cl)ccc34)n2)cc(OC)c1
selectivity ratio [1]: 285 | IC50 (Plasmodium falciparum [2]): 120 nM | IC50 (Plasmodium falciparum [3]): 44 nM | IC50 (Vero [5]; [17]): 12500 nM | selectivity ratio [6]: 104 | Ratio IC50 [7]: 2.72
